# pEC50, pKd: −log10 of the molar value.
# Assays:
# REH = assay: Cytotoxicity against human REH cells overexpressing GR assessed as reduction in cell viability measured after 3 days by resazurin based assay; type: functional; details: for pEC50: Homo sapiens, REH, 72 h, read-out: EC50
# Outline: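 REH B-ALL cells (naturally GR-null) were lentivirally infected with GFP-T2A-GR, and the top 10% GFP sorted population was used. Cells grown in RPMI + 10% FBS, seeded at 9,000 cells/well in 384-well format. DMSO serial dilutions (2500 µM to 0.01 µM stocks) were diluted 1:500 and then added 1:1, giving 0.1% final DMSO. Exposure 72 h. Read-out: PrestoBlue fluorescence (Ex 560/Em 590), normalized to DMSO-only wells. EC50 by 4-parameter fit per replicate, at least 6 replicates.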
# Glucocorticoid receptor = target: T1, Glucocorticoid receptor (Homo sapiens, UniProt P04150); assay: Induction of translocation of human glucocorticoid receptor expressed in HEK293T cells transduced with lentiviral vector expressing H2B-mCherry and GFP-GR assessed as effective dissociation constant measured every 130 sec for 22 mins by fluorescence imaging analysis; type: cell-based; details: for pKd: read-out: Kd
# T1 sequence (P04150 whole entry): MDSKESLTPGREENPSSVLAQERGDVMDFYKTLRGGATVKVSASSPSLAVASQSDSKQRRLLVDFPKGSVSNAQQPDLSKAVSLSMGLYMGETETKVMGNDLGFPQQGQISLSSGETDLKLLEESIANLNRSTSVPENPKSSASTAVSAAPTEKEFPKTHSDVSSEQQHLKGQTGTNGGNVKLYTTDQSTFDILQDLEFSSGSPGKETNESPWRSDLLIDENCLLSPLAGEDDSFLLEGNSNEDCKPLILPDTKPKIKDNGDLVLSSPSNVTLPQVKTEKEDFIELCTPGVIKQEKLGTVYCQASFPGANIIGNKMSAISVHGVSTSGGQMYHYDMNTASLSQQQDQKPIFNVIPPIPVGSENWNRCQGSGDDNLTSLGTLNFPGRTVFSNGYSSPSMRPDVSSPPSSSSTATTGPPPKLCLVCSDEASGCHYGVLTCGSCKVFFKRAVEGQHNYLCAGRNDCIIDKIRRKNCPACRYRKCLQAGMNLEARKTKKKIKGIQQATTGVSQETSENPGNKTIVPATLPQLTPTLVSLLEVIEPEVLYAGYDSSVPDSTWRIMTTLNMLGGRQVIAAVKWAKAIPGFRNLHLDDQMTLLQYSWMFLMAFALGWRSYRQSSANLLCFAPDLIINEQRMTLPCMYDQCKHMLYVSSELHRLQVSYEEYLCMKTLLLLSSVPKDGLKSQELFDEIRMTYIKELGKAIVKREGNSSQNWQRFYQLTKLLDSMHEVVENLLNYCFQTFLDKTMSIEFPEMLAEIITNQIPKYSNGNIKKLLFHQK
# [1] = target: T2, Glucocorticoid receptor (Homo sapiens) (UniProt P04150); details: HEK293T, filed as modulator, time 22.0 min
# T2 sequence (whole entry): T1 sequence (P04150 whole entry)
structure (smiles),measurement,setting,value
C[C@@H]1C[C@H]2[C@@H]3CCC4=CC(=O)C=C[C@]4(C)[C@@]3(F)[C@@H](O)C[C@]2(C)[C@@]1(O)C(=O)CO [DEXAMETHASONE],pEC50,REH,8.17
C[C@]12Cc3cnn(-c4ccccc4)c3C=C1CC[C@@H]1[C@@H]2[C@@H](O)C[C@@]2(C)[C@H]1CC[C@]2(O)C(=O)CO,pEC50,REH,8.64
same,pKd,Glucocorticoid receptor,8.66
same,T1/2,[1],2.67 min
Cc1ccc(-n2cc3c(n2)C=C2CC[C@@H]4[C@H]([C@@H](O)C[C@@]5(C)[C@H]4CC[C@]5(O)C(=O)CO)[C@@]2(C)C3)cc1,pEC50,REH,5.14
same,pKd,Glucocorticoid receptor,6.05
COc1cccc(-n2cc3c(n2)C=C2CC[C@@H]4[C@H]([C@@H](O)C[C@@]5(C)[C@H]4CC[C@]5(O)C(=O)CO)[C@@]2(C)C3)c1,Kd,Glucocorticoid receptor; hek293t,Not Active
C[C@]12Cc3cnn(-c4ccc(F)cc4)c3C=C1CC[C@@H]1[C@@H]2[C@@H](O)C[C@@]2(C)[C@H]1CC[C@]2(O)C(=O)CO,pEC50,REH,8.85
same,pKd,Glucocorticoid receptor,8.59
same,T1/2,[1],2.2 min
C[C@]12Cc3cn(-c4ccccc4)nc3C=C1CC[C@@H]1[C@@H]2[C@@H](O)C[C@@]2(C)[C@H]1CC[C@]2(O)C(=O)CO,pEC50,REH,8.89
same,pKd,Glucocorticoid receptor,8.66
same,T1/2,[1],2.63 min
COc1cccc(-n2ncc3c2C=C2CC[C@@H]4[C@H]([C@@H](O)C[C@@]5(C)[C@H]4CC[C@]5(O)C(=O)CO)[C@@]2(C)C3)c1,pEC50,REH,6.46
same,T1/2,[1],4.17 min
C[C@]12Cc3cn(-c4ccc(F)cc4)nc3C=C1CC[C@@H]1[C@@H]2[C@@H](O)C[C@@]2(C)[C@H]1CC[C@]2(O)C(=O)CO,pEC50,REH,6.65
same,pKd,Glucocorticoid receptor,6.86
same,T1/2,[1],4.33 min
CCCCCCn1cc2c(n1)C=C1CC[C@@H]3[C@H]([C@@H](O)C[C@@]4(C)[C@H]3CC[C@]4(O)C(=O)CO)[C@@]1(C)C2,EC50,REH; reh,Not Active
CCCCCCn1ncc2c1C=C1CC[C@@H]3[C@H]([C@@H](O)C[C@@]4(C)[C@H]3CC[C@]4(O)C(=O)CO)[C@@]1(C)C2,pEC50,REH,7.57
same,pKd,Glucocorticoid receptor,8.05
same,T1/2,[1],2.1 min
